Measured values taken from ChEMBL document CHEMBL1759925, “Rapidly photoactivatable ATP probes for specific labeling of tropomyosin within the actomyosin protein complex” (Bioorg Med Chem Lett, 2011).
Activity calls are given as the source filed them.

Legend:
Gallus gallus [1] = species: Gallus gallus; experiment: Binding affinity to chicken skeletal muscle tropomyosin within actomyosin protein complex at 125 uM after 1 hr followed by 10 mins irradiation with UVA by chemiluminescent assay using avidin-horseradish peroxidase conjugate in presence of 1 mM of calcium chloride
Summary of the method: (§1)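 Actomyosin (3.9 µg) was incubated with photoaffinity ATP probe for 1 h in 30 mM Tris–HCl (pH 7.2), 5 mM MgCl₂ and 1 mM CaCl₂, with no EGTA. Samples were then irradiated at 360 nm, separated by 10% SDS–PAGE and blotted to PVDF. Labeled bands were detected by chemiluminescence with avidin-HRP conjugate.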

Gallus gallus [2] = species: Gallus gallus; experiment: Binding affinity to chicken skeletal muscle actomyosin at 125 uM after 1 hr followed by 10 mins irradiation with UVA by chemiluminescent method using avidin-horseradish peroxidase conjugate in presence of 1 mM of calcium chloride; summary of the method: as §1
Gallus gallus [3] = species: Gallus gallus; experiment: Binding affinity to chicken skeletal muscle actin within actomyosin protein complex at 125 uM after 1 hr followed by 10 mins irradiation with UVA by chemiluminescent method using avidin-horseradish peroxidase conjugate in presence of 1 mM of calcium chloride; summary of the method: as §1
Gallus gallus [4] = species: Gallus gallus; experiment: Binding affinity to chicken skeletal muscle tropomyosin within actomyosin protein complex at 125 uM after 1 hr followed by 10 mins irradiation with UVA by chemiluminescent assay using avidin-horseradish peroxidase conjugate; format: tissue-based; settings: Muscle tissue
Summary of the method: (§2)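 Actomyosin (3.9 µg) was incubated for 1 h with photoaffinity ATP probe in 30 mM Tris–HCl (pH 7.2), 5 mM MgCl₂ and 1 mM EGTA, then irradiated with 360 nm light. Photoproducts were resolved on 10% SDS–PAGE, transferred to PVDF, and labeled proteins visualized by chemiluminescence using avidin-HRP conjugate.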

Gallus gallus [5] = species: Gallus gallus; experiment: Binding affinity to chicken skeletal muscle tropomyosin within actomyosin protein complex at 125 uM after 1 hr followed by 10 mins irradiation with UVA by Western blot analysis; format: tissue-based; settings: Muscle tissue; summary of the method: as §2
Gallus gallus [6] = species: Gallus gallus; experiment: Binding affinity to chicken skeletal muscle tropomyosin within actomyosin protein complex at 125 uM after 1 hr followed by 10 mins irradiation with UVA by SDS-PAGE analysis using coomassie brilliant blue staining; format: tissue-based; settings: Muscle tissue
Gallus gallus [7] = species: Gallus gallus; experiment: Binding affinity to chicken skeletal muscle myosin within actomyosin protein complex at 125 uM after 1 hr followed by 10 mins irradiation with UVA by chemiluminescent method using avidin-horseradish peroxidase conjugate in presence of 1 mM of calcium chloride; summary of the method: as §1

Measured: Activity

Nc1ncnc2c1ncn2[C@@H]1O[C@H](COP(=O)(O)OP(=O)(O)OP(=O)(O)NCc2ccc(C3(C(F)(F)F)N=N3)cc2)[C@@H](O)[C@H]1O
active: all assays above

Nc1ncnc2c1ncn2[C@@H]1O[C@H](COP(=O)(O)OP(=O)(O)OP(=O)(O)NCc2ccc(C3(C(F)(F)F)N=N3)cc2OCCOCCOCCNC(=O)CCCC[C@@H]2SC[C@@H]3NC(=O)N[C@@H]32)[C@@H](O)[C@H]1O
active: Gallus gallus [4] | Gallus gallus [6]
